Columns and labels:
[1] = molecular target: T1, Sterol O-acyltransferase 2 (Chlorocebus aethiops, UniProt O77759); assay: Inhibition of African green monkey SOAT2 isolated from CHO cell microsomes assessed as decrease in [14C]CE synthesis from [1-14C]oleoyl-CoA after 5 mins
T1 sequence (O77759 whole entry): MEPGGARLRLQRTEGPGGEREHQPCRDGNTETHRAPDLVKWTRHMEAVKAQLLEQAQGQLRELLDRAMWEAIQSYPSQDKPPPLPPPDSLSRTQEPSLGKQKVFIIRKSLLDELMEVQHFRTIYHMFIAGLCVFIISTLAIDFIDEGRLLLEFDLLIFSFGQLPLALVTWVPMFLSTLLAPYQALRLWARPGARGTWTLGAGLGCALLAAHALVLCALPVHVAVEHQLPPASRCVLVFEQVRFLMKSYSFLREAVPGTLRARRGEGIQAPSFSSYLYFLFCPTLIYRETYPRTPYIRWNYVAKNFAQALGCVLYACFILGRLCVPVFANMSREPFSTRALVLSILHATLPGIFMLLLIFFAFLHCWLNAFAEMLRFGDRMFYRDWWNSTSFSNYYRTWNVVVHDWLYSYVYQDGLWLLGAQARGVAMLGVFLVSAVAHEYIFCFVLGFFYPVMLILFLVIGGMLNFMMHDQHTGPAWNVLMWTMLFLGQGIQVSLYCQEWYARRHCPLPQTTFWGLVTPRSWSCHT

Chlorocebus aethiops [2] = organism: Chlorocebus aethiops; assay: Selectivity index, ratio of IC50 for African green monkey SOAT1 expressed in CHO cells to IC50 for African green monkey SOAT2 expressed in CHO cells; type: cell-based
Method in brief: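 Monolayers of SOAT1- or SOAT2-CHO cells (≥80% confluent, overnight recovery) got CH3OH compound stocks (0–1 mg/mL) plus [14C]oleic acid (1 nmol, 1.85 kBq) for 6 h at 37 °C. Cells were SDS-lysed and Bligh–Dyer extracted, and [14C]CE was quantified by TLC radioimaging as percent of control. IC50s came from triplicate experiments, mean ± SD. SI = log(IC50 SOAT1/IC50 SOAT2).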

CHO [3] = assay: Effect on phospholipid synthesis in CHO cells expressing African green monkey SOAT1 up to 21 to 23 uM; type: ADME, cell-based, Cricetulus griseus; conditions: chinese hamster
Method in brief: (§1)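 SOAT1- or SOAT2-expressing CHO cells were grown in Ham's F-12 with MEM vitamins, geneticin (300 μg/mL) and 10% heat-inactivated FBS at 37 °C, 5% CO2. Cells were seeded at 1.25 × 10⁵/well, recovered overnight, and used at ≥80% confluence. Compound stocks in CH3OH (0–1 mg/mL) were added with [14C]oleic acid (1 nmol) for 6 h. Lipids were Bligh–Dyer extracted, and [14C]PL was resolved by TLC and imaged.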

CHO [4] = assay: Effect on phospholipid synthesis in CHO cells expressing African green monkey SOAT2 up to 21 to 23 uM; type: ADME, cell-based, Cricetulus griseus; conditions: chinese hamster
Method in brief: as §1

[5] = molecular target: T2, Sterol O-acyltransferase 1 (Chlorocebus aethiops, UniProt O77760); assay: Inhibition of African green monkey SOAT1 expressed in CHO cells assessed as decrease in [14C]CE synthesis from [14C]oleic acid after 6 hrs; type: cell-based
T2 sequence (O77760 whole entry): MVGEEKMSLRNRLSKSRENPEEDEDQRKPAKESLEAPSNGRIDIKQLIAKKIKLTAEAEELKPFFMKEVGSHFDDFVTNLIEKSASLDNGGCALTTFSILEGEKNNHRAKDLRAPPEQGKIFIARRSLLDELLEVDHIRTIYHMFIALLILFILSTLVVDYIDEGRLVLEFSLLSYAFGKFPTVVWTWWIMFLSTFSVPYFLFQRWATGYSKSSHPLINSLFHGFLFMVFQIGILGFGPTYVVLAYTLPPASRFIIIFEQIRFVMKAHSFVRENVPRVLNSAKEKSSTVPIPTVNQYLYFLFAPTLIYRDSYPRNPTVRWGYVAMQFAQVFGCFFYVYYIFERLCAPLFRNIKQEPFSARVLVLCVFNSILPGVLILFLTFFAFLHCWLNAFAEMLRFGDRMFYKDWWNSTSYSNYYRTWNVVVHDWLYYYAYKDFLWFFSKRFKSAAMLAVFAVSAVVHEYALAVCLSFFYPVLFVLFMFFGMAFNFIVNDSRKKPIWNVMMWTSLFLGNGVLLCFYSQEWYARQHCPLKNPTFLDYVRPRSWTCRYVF

[6] = molecular target: T2, Sterol O-acyltransferase 1; assay: Inhibition of African green monkey SOAT1 isolated from CHO cell microsomes assessed as decrease in [14C]CE synthesis from [1-14C]oleoyl-CoA after 5 mins
CHO [7] = assay: Effect on cell morphology in CHO cells expressing African green monkey SOAT2 up to 21 to 23 uM; type: ADME, cell-based, Cricetulus griseus; conditions: chinese hamster
CHO [8] = assay: Effect on cell morphology in CHO cells expressing African green monkey SOAT1 up to 21 to 23 uM; type: ADME, cell-based, Cricetulus griseus; conditions: chinese hamster
Chlorocebus aethiops [9] = organism: Chlorocebus aethiops; assay: Selectivity index, ratio of IC50 for African green monkey SOAT1 isolated from CHO cell microsomes to IC50 for African green monkey SOAT2 isolated from CHO cell microsomes
Method in brief: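 Microsomes were made by homogenizing SOAT1- or SOAT2-CHO cells in sucrose/KCl/KH2PO4/EDTA buffer (pH 7.2) and pelleting at 100,000 × g, 1 h, 4 °C. They were incubated with fatty-acid-free BSA and compound in methanol, and the reaction was started with [1-14C]oleoyl-CoA for 5 min at 37 °C. It was stopped with CHCl3:MeOH 2:1, and [14C]CE was measured by TLC radioimaging. Values are mean ± SD, n = 3. SI = log(IC50 SOAT1/IC50 SOAT2).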

[10] = molecular target: T1, Sterol O-acyltransferase 2; assay: Inhibition of African green monkey SOAT2 expressed in CHO cells assessed as decrease in [14C]CE synthesis from [14C]oleic acid after 6 hrs; type: cell-based

Row | IC50 [1] | IC50 [5] | IC50 [6] | -log(RatioIC50) (Chlorocebus aethiops [9]) | IC50 [10] | SMILES | log(RatioIC50) (Chlorocebus aethiops [2]) | Activity (CHO [3]) | Activity (CHO [4]) | Activity (CHO [7]) | Activity (CHO [8]) | -log(RatioIC50) (Chlorocebus aethiops [2])
1 | 5300 nM | 5200 nM | 2100 nM | 0.4 | 4200 nM | C[C@@H](C[C@H]1C(=O)N(C)[C@@H](C[C@H](C)C(Cl)(Cl)Cl)C(=O)N1C)C(Cl)(Cl)Cl | 0.092 | Non-Toxic | Non-Toxic | Non-Toxic | Non-Toxic | –
2 | 860 nM | 780 nM | 230 nM | 0.57 | 2800 nM | CCC(=O)[C@H](C[C@H](C)C(Cl)(Cl)Cl)NC(=O)[C@H](C[C@H](C)C(Cl)(Cl)Cl)N(C)C | – | Non-Toxic | Non-Toxic | Non-Toxic | Non-Toxic | 0.56
3 | 3200 nM | 1200 nM | 1000 nM | 0.51 | 2400 nM | CCC(=O)[C@H](C[C@H](C)C(Cl)(Cl)Cl)NC(=O)/C=C/[C@H](C)C(Cl)(Cl)Cl | – | Non-Toxic | Non-Toxic | Non-Toxic | Non-Toxic | 0.3

From ChEMBL document CHEMBL4219214, “Callyspongiamides A and B, sterol O-acyltransferase inhibitors, from the Indonesian marine sponge Callyspongia sp” (Bioorg Med Chem Lett, 2018)
